Reference: ChEMBL document CHEMBL1157537 (J Med Chem, 2008)
Active and inactive are the calls of the source. The rule behind the calls is not given here.

Experiments:
[1] = target: T1, Progesterone receptor (Homo sapiens) (UniProt P06401); assay: Agonist activity at human progesterone receptor relative to progesterone; assay type: functional
T1 sequence (whole entry): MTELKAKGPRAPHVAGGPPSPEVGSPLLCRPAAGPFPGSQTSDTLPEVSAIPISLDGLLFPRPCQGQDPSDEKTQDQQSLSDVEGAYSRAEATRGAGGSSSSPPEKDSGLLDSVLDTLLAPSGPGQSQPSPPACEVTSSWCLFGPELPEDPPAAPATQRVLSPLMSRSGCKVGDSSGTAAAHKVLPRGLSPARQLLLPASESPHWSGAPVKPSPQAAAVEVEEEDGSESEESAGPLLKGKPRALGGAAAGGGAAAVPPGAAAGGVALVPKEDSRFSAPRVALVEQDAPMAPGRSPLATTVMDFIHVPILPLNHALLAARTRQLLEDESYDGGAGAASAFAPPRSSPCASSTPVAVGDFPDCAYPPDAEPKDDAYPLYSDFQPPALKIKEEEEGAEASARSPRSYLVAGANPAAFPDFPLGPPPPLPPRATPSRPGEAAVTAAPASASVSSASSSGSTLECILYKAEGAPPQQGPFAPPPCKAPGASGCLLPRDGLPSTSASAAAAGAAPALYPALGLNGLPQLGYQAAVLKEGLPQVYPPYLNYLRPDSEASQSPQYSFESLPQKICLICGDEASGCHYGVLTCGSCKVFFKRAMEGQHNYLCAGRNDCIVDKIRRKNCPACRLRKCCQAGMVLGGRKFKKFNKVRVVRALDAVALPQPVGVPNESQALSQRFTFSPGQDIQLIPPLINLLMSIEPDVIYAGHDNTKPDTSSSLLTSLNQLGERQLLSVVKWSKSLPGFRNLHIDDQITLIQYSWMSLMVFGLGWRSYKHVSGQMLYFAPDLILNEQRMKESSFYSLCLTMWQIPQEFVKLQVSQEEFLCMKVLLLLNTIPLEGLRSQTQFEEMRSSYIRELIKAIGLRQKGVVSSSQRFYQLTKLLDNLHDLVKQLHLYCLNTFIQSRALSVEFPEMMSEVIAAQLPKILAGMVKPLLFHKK

[2] = target: T1, Progesterone receptor (Homo sapiens); assay: Agonist activity at human progesterone receptor in human T47D cells assessed as alkaline phosphatase activity relative to progesterone; assay type: functional, cell-based
[3] = target: T2, Progesterone receptor (Homo sapiens, UniProt P06401); assay: Binding affinity at human progesterone receptor
T2 sequence (P06401 whole entry): T1 sequence (whole entry)

[4] = target: T2, Progesterone receptor; assay: Agonist activity at human progesterone receptor; assay type: functional
[5] = target: T2, Progesterone receptor; assay: Agonist activity at human progesterone receptor in human T47D cells assessed as alkaline phosphatase activity; assay type: functional, cell-based
[6] = species on record: Rattus norvegicus; assay: Progestational activity in estrone-treated ovariectomized rat assessed as effect on uterine epithelial cell height; assay type: functional, organism-based
Method in brief: (§1)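 Ovariectomized rats were treated with estrone, alone or combined with test progestin, and compared with vehicle and estrone-only groups. Endpoints were uterine epithelial cell height, vaginal epithelial thickness and mammary alveolar bud proliferation.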

[7] = species on record: Rattus norvegicus; assay: Progestational activity in estrone-treated ovariectomized rat assessed as effect on vaginal epithelial thickness; assay type: functional, organism-based; method in brief: as §1
[8] = species on record: Rattus norvegicus; assay: Progestational activity in estrone-treated ovariectomized rat assessed as reduction of breast alveolar bud proliferation; assay type: functional, organism-based; method in brief: as §1
[9] = species on record: Rattus norvegicus; assay: Progestational activity in estrone-treated ovariectomized rat assessed as inhibition of medroxyprogesterone acetate-induced effect on uterine epithelial cell height; assay type: functional, organism-based
Method in brief: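 Antagonist mode of the estrone-treated ovariectomized rat multi-endpoint model: compound was combined with MPA plus estrone, with vehicle and estrone-only groups. Endpoints were uterine epithelial cell height, vaginal epithelial thickness and mammary alveolar bud proliferation.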

[10] = target: T3, Glucocorticoid receptor (Homo sapiens, UniProt P04150); assay: Antagonist activity at human glucocorticoid receptor; assay type: functional
T3 sequence (P04150 whole entry): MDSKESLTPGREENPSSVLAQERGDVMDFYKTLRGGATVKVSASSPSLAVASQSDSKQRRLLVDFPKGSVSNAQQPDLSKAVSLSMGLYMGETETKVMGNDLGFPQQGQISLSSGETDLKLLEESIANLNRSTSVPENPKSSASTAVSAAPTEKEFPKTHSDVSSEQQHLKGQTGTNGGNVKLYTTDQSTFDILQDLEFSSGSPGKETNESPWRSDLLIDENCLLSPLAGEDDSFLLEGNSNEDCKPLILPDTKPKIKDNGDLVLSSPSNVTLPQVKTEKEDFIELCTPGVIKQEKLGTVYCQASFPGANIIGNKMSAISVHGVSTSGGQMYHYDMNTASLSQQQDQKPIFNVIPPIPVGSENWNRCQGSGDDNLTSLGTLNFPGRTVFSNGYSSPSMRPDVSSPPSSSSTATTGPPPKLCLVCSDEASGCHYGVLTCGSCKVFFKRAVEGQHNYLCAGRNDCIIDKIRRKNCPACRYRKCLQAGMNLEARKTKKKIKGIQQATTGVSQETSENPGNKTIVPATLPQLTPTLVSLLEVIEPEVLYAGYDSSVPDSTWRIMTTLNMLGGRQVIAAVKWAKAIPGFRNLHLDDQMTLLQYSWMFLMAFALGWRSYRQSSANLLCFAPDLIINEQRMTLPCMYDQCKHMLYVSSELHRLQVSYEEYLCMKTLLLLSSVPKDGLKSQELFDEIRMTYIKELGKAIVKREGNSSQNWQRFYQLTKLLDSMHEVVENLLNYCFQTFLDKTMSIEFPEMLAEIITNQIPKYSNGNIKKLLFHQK

[11] = target: T4, Mineralocorticoid receptor (Homo sapiens, UniProt P08235); assay: Antagonist activity at human mineralocorticoid receptor; assay type: functional
T4 sequence (P08235 whole entry): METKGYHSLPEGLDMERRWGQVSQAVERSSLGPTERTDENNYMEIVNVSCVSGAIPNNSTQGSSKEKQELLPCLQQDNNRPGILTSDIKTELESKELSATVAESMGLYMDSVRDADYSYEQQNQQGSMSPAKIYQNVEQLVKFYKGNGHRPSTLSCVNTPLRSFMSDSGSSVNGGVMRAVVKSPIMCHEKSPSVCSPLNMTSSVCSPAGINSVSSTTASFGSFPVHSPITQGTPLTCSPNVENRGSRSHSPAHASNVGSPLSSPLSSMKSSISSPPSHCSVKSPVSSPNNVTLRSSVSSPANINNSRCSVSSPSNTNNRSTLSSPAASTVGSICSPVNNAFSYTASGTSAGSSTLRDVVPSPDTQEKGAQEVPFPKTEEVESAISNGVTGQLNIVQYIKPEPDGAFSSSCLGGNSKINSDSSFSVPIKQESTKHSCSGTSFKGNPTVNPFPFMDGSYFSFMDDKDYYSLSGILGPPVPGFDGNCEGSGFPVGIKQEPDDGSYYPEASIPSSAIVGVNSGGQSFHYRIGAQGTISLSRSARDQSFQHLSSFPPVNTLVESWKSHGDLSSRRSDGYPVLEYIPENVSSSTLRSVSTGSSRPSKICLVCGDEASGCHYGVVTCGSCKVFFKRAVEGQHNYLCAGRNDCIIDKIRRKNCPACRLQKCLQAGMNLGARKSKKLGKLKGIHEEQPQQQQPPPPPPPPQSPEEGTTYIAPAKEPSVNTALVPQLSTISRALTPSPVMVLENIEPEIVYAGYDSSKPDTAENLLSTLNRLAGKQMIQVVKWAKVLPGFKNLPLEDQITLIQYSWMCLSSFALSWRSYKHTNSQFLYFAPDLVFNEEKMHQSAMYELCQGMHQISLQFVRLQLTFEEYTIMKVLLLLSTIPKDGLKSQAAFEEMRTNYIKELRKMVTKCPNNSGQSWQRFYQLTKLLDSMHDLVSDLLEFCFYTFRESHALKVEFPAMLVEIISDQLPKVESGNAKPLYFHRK

[12] = target: T5, Androgen receptor (Homo sapiens, UniProt P10275); assay: Agonist activity at human androgen receptor; assay type: functional
T5 sequence (P10275 whole entry): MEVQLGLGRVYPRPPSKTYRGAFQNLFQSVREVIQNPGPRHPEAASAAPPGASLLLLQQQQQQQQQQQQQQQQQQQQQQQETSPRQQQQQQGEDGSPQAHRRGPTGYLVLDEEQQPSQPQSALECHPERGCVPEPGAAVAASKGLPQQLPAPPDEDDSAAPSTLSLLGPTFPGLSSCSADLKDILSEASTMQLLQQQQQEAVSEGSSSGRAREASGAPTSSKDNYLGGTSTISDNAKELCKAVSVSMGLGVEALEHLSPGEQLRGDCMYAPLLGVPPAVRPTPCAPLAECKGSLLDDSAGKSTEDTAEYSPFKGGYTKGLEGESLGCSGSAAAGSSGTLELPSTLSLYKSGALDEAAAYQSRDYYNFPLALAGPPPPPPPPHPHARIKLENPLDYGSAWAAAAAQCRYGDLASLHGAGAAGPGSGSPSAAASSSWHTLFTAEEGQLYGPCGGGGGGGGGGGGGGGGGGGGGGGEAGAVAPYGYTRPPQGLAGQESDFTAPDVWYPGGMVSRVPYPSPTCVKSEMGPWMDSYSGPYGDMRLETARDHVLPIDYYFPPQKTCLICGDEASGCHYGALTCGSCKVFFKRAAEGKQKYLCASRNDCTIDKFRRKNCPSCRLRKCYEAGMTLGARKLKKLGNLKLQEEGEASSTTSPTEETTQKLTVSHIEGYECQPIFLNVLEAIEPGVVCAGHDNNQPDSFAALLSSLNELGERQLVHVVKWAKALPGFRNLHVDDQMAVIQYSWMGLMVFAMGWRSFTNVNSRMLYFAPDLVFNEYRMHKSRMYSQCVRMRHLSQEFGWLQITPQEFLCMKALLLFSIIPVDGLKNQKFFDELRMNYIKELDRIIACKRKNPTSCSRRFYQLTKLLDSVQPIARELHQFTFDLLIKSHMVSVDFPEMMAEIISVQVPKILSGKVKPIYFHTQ

| Structure (SMILES) | Efficacy [1] [%] | Efficacy [2] [%] | EC50 [4] [nM] | EC50 [5] [nM] | further results |
| --- | --- | --- | --- | --- | --- |
| CC1=CC(C)(C)Nc2ccc3c(c21)[C@H]([C@H]1CCC[C@@]2(C)O[C@@H]12)Oc1c(F)cc(F)cc1-3 | 177 | 59 | 0.4 | 2.8 | Ki [3]: 1.2 nM |
| CC(=O)O[C@]1(C(C)=O)CC[C@H]2[C@@H]3C[C@H](C)C4=CC(=O)CC[C@]4(C)[C@H]3CC[C@@]21C | 98 | 98 | – | – | Activity [6]: Active; Activity [7]: Active; Activity [8]: Active |
| C[C@@H]1C[C@@H]2C(=C3CCC(=O)C=C31)[C@@H](c1ccc(N(C)C)cc1)C[C@@]1(C)[C@H]2CC[C@@]12CCCO2 | – | – | – | – | Activity [9]: Active |
| CC1=CC(C)(C)Nc2ccc3c(c21)[C@H]([C@H]1CCCC(C)=C1C)Oc1c(F)cc(F)cc1-3 (racemic) | 97 | 66 | 10.7 | 96 | – |
| CC1=CC(C)(C)Nc2ccc3c(c21)[C@H]([C@@H]1C=CCCC1)Oc1c(F)cc(F)cc1-3 (racemic) | 171 | 66 | 3.4 | 27 | Ki [3]: 4.8 nM |
| CC1=C[C@@H]([C@@H]2Oc3c(F)cc(F)cc3-c3ccc4c(c32)C(C)=CC(C)(C)N4)CCC1 (racemic) | 162 | – | – | – | – |
| CC1=C[C@H]([C@@H]2Oc3c(F)cc(F)cc3-c3ccc4c(c32)C(C)=CC(C)(C)N4)CCC1 (racemic) | 100 | 63 | – | – | – |
| CC1=C[C@@H]([C@@H]2Oc3c(F)cc(F)cc3-c3ccc4c(c32)C(C)=CC(C)(C)N4)CCC1 (stereo in doubt; (+)-5d) | 11 | – | – | – | – |
| CC1=C[C@@H]([C@@H]2Oc3c(F)cc(F)cc3-c3ccc4c(c32)C(C)=CC(C)(C)N4)CCC1 (stereo in doubt; (-)-5c) | – | – | – | – | IC50 [10]: 34 nM; IC50 [11]: 1350 nM; EC50 [12]: 1800 nM |
